Results on 3 compounds are retold here after ChEMBL document CHEMBL1921795, “Discovery, synthesis, and structure-activity relationship development of a series of N-4-(2,5-dioxopyrrolidin-1-yl)phenylpicolinamides (VU0400195, ML182): characterization of a novel positive allosteric modulator of the metabotropic glutamate receptor 4 (mGlu(4)) with oral efficacy in an …” (J Med Chem, 2011).

Bounds are passed on as bounds.

Data set [1] relates to Brain. Put plainly: Fraction unbound in rat brain homogenate by equilibrium dialysis. The data set is classed as ADME, tissue-based. Background: In equilibrium dialysis free small molecules cross a membrane that holds back macromolecules.
Data set [2] has as its system Plasma. Kind of data set: Fraction unbound in human plasma. Format: ADME, cell-free.
A further data set deals with Cytochrome P450 2C9 (Homo sapiens, UniProt P11712). Put plainly: Inhibition of CYP2C9 in human liver microsomes using diclofenac as substrate.
Sequence of Cytochrome P450 2C9 (P11712 whole entry): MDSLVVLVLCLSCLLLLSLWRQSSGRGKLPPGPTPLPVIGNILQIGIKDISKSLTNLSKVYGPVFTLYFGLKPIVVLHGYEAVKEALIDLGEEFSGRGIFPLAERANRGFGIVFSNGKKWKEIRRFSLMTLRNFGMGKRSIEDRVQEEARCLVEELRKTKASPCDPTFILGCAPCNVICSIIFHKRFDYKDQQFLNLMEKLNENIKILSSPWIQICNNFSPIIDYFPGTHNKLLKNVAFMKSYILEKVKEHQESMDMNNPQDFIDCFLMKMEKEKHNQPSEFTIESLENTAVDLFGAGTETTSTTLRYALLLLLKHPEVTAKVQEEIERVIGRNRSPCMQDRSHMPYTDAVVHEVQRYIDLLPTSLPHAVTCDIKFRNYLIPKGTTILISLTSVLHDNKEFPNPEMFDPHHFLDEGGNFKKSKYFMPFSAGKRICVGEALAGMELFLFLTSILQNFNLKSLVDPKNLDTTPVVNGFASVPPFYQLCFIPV
A short description of data set [3]: Intrinsic clearance in rat hepatic microsomes at 1 uM by LC/MS/MS analysis. The data set is classed as ADME, Microsome. The note with it: rat liver microsomes. (In general: Microsomes from liver hold many membrane-bound enzymes, among them those of drug oxidation.)
A further data set has as its target T1, Cytochrome P450 1A2 (Homo sapiens, UniProt P05177).
T1 sequence (P05177 whole entry): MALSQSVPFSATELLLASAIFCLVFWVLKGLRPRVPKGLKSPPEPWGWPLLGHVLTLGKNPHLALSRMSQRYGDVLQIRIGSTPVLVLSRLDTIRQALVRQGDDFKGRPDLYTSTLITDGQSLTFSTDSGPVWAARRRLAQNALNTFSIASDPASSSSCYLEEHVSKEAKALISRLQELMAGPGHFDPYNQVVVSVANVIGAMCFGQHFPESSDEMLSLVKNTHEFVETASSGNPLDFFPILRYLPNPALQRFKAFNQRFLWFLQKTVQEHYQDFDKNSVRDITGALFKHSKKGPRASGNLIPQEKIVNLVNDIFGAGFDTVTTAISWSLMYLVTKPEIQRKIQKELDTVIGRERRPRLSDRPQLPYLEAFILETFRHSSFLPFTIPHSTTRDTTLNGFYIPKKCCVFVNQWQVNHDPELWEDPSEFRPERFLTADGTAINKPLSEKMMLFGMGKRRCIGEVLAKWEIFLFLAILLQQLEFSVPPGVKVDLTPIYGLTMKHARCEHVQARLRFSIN
Put plainly: Inhibition of CYP1A2 in human liver microsomes using phenacetin as substrate.

For the next data set, the target named is Cytochrome P450 2C19 (Homo sapiens, UniProt P33261). Put plainly: Inhibition of CYP2C19 in human liver microsomes using S-mephenytoin as substrate. The data set is classed as ADME, Microsome.
Sequence of Cytochrome P450 2C19 (P33261 whole entry): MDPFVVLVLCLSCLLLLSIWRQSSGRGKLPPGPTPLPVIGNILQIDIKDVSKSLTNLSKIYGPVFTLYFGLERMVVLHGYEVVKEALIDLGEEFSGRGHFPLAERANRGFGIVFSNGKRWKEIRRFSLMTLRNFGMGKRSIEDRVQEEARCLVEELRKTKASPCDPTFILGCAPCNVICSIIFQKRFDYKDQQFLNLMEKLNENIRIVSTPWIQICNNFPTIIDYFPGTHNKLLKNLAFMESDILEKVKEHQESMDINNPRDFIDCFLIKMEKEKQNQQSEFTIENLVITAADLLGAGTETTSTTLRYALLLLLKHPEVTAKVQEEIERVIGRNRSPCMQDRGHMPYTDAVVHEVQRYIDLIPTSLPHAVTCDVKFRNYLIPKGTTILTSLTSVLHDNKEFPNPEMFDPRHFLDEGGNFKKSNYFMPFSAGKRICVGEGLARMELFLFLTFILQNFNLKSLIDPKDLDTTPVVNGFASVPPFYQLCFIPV
Data set [4] in a line: Intrinsic clearance in human hepatic microsomes. The data set is classed as ADME, Microsome. The settings on record: human liver microsomes.
Data set [5] deals with Metabotropic glutamate receptor 6 (Homo sapiens, UniProt O15303). Put plainly: Positive allosteric modulator activity at human mGlu6 receptor at 10 uM by thallium flux assay. The procedure, abridged: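 Cells expressing human mGlu6 with GIRK channels, thallium flux double-addition protocol. 10 µM compound or vehicle was added, then a full glutamate concentration-response 2.5 min later. A left shift >2-fold was scored as potentiator activity. A right shift >2-fold or max depression ≥75% was scored as antagonist activity. Mean ± SEM of three experiments in singlicate.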
Sequence of Metabotropic glutamate receptor 6 (O15303 whole entry): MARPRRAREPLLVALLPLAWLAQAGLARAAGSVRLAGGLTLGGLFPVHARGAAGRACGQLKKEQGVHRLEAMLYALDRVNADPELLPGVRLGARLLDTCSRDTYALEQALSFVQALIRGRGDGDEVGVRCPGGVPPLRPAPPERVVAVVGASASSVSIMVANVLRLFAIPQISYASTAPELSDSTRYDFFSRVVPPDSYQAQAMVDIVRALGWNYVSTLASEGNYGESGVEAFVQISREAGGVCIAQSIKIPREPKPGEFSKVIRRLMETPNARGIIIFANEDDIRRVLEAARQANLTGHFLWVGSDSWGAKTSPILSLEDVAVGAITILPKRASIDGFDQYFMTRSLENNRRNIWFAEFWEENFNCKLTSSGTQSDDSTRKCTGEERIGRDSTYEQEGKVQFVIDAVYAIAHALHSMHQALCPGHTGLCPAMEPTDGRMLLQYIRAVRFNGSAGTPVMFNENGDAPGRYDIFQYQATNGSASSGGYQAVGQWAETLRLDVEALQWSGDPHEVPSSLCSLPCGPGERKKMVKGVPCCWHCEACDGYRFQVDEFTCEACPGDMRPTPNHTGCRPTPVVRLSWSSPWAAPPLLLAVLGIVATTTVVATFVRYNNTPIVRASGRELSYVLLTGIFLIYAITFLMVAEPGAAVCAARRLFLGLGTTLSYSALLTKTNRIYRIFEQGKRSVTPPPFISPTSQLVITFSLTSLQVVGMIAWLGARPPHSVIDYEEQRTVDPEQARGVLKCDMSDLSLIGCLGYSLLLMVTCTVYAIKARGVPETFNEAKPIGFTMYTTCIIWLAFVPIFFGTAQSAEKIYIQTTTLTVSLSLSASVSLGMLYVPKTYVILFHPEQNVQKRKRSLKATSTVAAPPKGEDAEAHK

In data set [6] the test system is Plasma. Kind of data set: Fraction unbound in rat plasma by equilibrium dialysis. Format: ADME, cell-free. The procedure, abridged: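 Rat plasma spiked with compound, equilibrium dialysis against 25 mM phosphate buffer pH 7.4 for 4 h at 37 °C with shaking; both chambers matrix-matched, acetonitrile-extracted and quantified by LC/MS/MS; triplicate.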
The target of the next data set is Cytochrome P450 2D6 (Homo sapiens, UniProt P10635). Put plainly: Inhibition of CYP2D6 in human liver microsomes using […] as substrate. Format: ADME, Microsome. The procedure, abridged: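 Pooled human liver microsomes (0.1 mg/mL) with probe cocktail (phenacetin 10 µM, diclofenac 5 µM, dextromethorphan 5 µM, midazolam 2 µM) in 0.1 M phosphate pH 7.4; compound 100 nM–30 µM in duplicate, 15 min preincubation at 37 °C, then 1 mM NADPH for 8 min. LC/MS/MS of metabolite formation; IC50 derived.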
Sequence of Cytochrome P450 2D6 (P10635 whole entry): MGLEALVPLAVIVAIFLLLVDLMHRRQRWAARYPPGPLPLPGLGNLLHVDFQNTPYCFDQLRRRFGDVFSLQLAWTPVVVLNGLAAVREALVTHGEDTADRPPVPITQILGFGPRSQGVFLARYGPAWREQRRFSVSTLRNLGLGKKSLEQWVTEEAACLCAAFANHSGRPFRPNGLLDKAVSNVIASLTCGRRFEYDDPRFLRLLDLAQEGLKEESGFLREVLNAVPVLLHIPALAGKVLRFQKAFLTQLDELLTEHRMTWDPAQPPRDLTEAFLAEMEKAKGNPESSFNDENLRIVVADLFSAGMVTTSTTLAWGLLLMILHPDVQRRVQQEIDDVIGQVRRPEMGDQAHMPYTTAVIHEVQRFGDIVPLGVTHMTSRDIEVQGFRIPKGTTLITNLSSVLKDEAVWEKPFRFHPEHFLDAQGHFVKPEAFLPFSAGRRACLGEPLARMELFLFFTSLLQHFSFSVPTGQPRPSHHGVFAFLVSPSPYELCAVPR

In data set [7] the test system is Rattus norvegicus. Kind of data set: Cmax in Sprague-Dawley rat at 10 mg/kg, po by LC/MS analysis. The data set is classed as ADME, organism-based. Also on record: dose 10 mg/kg, route oral. The settings on record: in vivo.
A short description of data set [8]: AUC (0 to 6 hrs) in Sprague-Dawley rat hepatic portal vein plasma at 10 mg/kg, po. The data set is classed as ADME, organism-based. Also on record: time < 6 hr, dose 10 mg/kg, route oral.
In data set [9] the test system is Rattus norvegicus. Put plainly: AUC (0 to 24 hrs) in Sprague-Dawley rat at 1 mg/kg, iv by LC/MS analysis. The data set is classed as ADME, organism-based, Plasma. The note with it: in vivo. Also on record: time < 24 hr, dose 1 mg/kg, route intravenous. In a few lines:
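Male Sprague-Dawley rats (n=2, 250-300 g) with carotid artery and jugular vein catheters, acclimated about one week, fed ad libitum. Dose given through the jugular catheter in 20% DMSO/80% saline at 1 mL/kg. Carotid blood drawn pre-dose and at 2, 7, 15, 30 min and 1, 2, 4, 7, 24 h into chilled EDTA tubes. Plasma measured by LC/MS/MS; parameters from noncompartmental analysis of individual profiles.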

Data set [10] has as its system Rattus norvegicus. Kind of data set: Oral bioavailability in Sprague-Dawley rat at 10 mg/kg by LC/MS analysis. The data set is classed as ADME, organism-based. The settings on record: in vivo.
Data set [11] relates to Rattus norvegicus. Put plainly: AUC (0 to 24 hrs) in Sprague-Dawley rat at 10 mg/kg, po by LC/MS analysis. Format: ADME, organism-based, Plasma. Also on record: time < 24 hr, dose 10 mg/kg, route oral. The settings on record: in vivo.
In data set [12] the test system is Rattus norvegicus. Put plainly: Half life in Sprague-Dawley rat at 1 mg/kg, iv by LC/MS analysis. The data set is classed as ADME, organism-based. Also on record: dose 1 mg/kg, route intravenous. The settings on record: in vivo. In a few lines: (§1)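 Male Sprague-Dawley rats (n=2, 250-300 g), carotid and jugular cannulated; 1 mg/kg iv via jugular catheter in 20% DMSO/80% saline. Arterial blood from pre-dose to 24 h, EDTA plasma analysed by LC/MS/MS; noncompartmental analysis of individual profiles.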

The subject of data set [13] is Rattus norvegicus. Kind of data set: Volume of distribution at steady state in Sprague-Dawley rat at 1 mg/kg, iv by LC/MS analysis. The settings on record: in vivo. Also on record: dose 1 mg/kg, route intravenous. The data set is classed as ADME, organism-based. The procedure, abridged:
as §1

A short description of data set [14]: Ratio of AUC in brain to plasma in Sprague-Dawley rat.
Data set [15] relates to Brain. Put plainly: AUC (0 to 6 hrs) in Sprague-Dawley rat brain at 10 mg/kg, po. The settings on record: in vivo. The data set is classed as ADME, organism-based. Also on record: time < 6 hr, dose 10 mg/kg, route oral.
The nature of data set [16]: Half life in iv dosed Beagle dog. The data set is classed as ADME, organism-based, Canis lupus familiaris. The note with it: in vivo.
The nature of data set [17]: Half life in rhesus monkey at 1 mg/kg, iv by LC/MS analysis. The data set is classed as ADME, organism-based, Macaca mulatta. The settings on record: in vivo. Also on record: dose 1 mg/kg, route intravenous. The procedure, abridged:
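Rhesus monkeys (8-11 kg) tranquilized with ketamine 10 mg/kg im and Telazol 3 mg/kg im. Compound given iv at 1 mg/kg, blood collected, plasma analysed by LC/MS/MS (MRM, positive ESI).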

As a reminder, the IC50 is the point on the concentration scale where inhibition reaches its midpoint. What is called CLint scaled is the capacity of the preparation to metabolise the compound, expressed as a volume cleared per time. The term EC50 denotes the concentration that produces a half-maximal response. Turning to `O=C(Nc1ccc(N2C(=O)[C@@H]3[C@H](C2=O)[C@@H]2C=C[C@H]3C2)c(Cl)c1)c1ccccn1` (mixture of isomers), the Fu is 7.6% with Brain [1], 4.1% in the data set with Plasma [2] and 3.2% in the data set with Plasma [6]. In addition, the 50% inhibitory concentration (IC50) on Cytochrome P450 2C9, against Cytochrome P450 1A2, against Cytochrome P450 2C19 and against Cytochrome P450 2D6 was > 30 µM each time. The compound further yielded a CLint scaled at 1 µM in data set [3] of 53 mL/min/kg. For the same compound, the CLint scaled in data set [4] worked out at 19.7 mL/min/kg. In data set [5], the EC50 was > 10 µM.

As usually defined, the Cmax is the maximum level reached in the sampled fluid or tissue. As usually defined, the AUC(0-t) is the area under the concentration-time curve up to a stated or last time point. For orientation: AUC means the area under the concentration-time curve, a measure of exposure. The Vdss is the apparent volume that relates the amount in the body to the concentration in plasma or blood. One may read the Kp as tissue or fluid exposure divided by exposure in the circulation. In the data set on Rattus norvegicus [7], `Cl.O=C(Nc1ccc(N2C(=O)[C@@H]3[C@H](C2=O)[C@@H]2C=C[C@H]3C2)c(Cl)c1)c1ccccn1` returned a Cmax of 238 ng/mL. Also, the AUC(0-t) at 6 h in [8] turned out to be 8.48 nM·h. The AUC was 454 ng·h/mL in the data set on Rattus norvegicus [9], 4354 ng·h/mL in the data set with Rattus norvegicus [11] and 800 nM·h in the data set on Brain [15]. The compound further came in with a F in the data set with Rattus norvegicus [10] of 97%. This compound also gave a t1/2 in the data set on Rattus norvegicus [12] of 0.673 h. In the data set on Rattus norvegicus [13], this compound returned a Vdss of 18 L/kg. Further, in data set [14], the Kp was 0.93.

What is called half-life is the time in which the quantity being followed falls by half. Turning to `Cl.O=C(Nc1ccc(N2C(=O)CC(c3ccccc3)C2=O)c(Cl)c1)c1ccccn1` (configuration not stated), the Cmax with Rattus norvegicus [7] was 553 ng/mL. Besides, the AUC with Rattus norvegicus [9] was 3225 ng·h/mL; in the data set on Rattus norvegicus [11], 2685 ng·h/mL. The compound further came in with a F with Rattus norvegicus [10] of 8.3%. Moreover, the half-life in data set [16] and in data set [17] was > 3 h in each case. The compound further registered a t1/2 with Rattus norvegicus [12] of 5.48 h. Also, the Vdss in the data set with Rattus norvegicus [13] is 0.58 L/kg.
